Screening data: PubChem, several laboratories
Most compounds without a hit are left out; they make up all but 2.3% or so of the library.
EBNA-1 inhibitor: blocks EBNA-1 binding to DNA. EBNA-1 DNA binding, fluorescence polarization. inhibition, % at 14.8 µM. 300,000 compounds, 0.34% hits. AID 1950; in the data active = inhibition above about 28%
ZTA DNA inh: counter-screen for EBNA-1 inhibitors: inhibitors of Epstein-Barr virus ZTA; P03206; ZTA-DNA binding, fluorescence polarization; inhibition, % at 11 µM; 320,000 compounds, 0.15% hits; in the data active = inhibition above about 33%
GPR7 antagonist: human neuropeptides B/W receptor 1 antagonism. P48145. GPR7-expressing cells, fluorescence antagonist assay. inhibition, % at 4.4 µM. 290,000 compounds, 1.1% hits; in the data active = inhibition above about 16%, passing the limit was not always enough;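 also: cells stimulated with the agonist NPW; 0% = agonist with vehicle and 100% = vehicle without agonist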
Target sequence (P48145 whole entry, looked up): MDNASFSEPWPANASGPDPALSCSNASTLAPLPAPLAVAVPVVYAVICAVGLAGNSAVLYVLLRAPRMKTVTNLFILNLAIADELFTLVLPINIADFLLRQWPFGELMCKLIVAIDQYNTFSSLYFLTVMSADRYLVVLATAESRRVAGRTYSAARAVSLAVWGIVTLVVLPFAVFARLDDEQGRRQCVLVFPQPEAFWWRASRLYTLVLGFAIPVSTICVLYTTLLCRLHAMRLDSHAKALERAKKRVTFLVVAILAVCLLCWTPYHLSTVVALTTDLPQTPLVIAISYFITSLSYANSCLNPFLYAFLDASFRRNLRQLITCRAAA
HCV core dimer: HCV core protein dimerization inhibition. TR-FRET GST/Flag-core106 dimerization, 1536-well. inhibition, % at 5 µM. 300,000 compounds, 0.33% hits. AID 1899;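 active = inhibition above the mean of all tested compounds plus 3 SD, set per screening campaign, cut at about 45% in these data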
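Material: Tagged HCV core106 pair (GST and Flag) | Amount: GST-core106 13.5 nM, Flag-core106 17 nM | Medium: KF-containing HEPES buffer, pH 7.45, DTT, CHAPS, BSA | Reagent: Eu donor and XL665 acceptor anti-tag antibodies | Schedule: 4 h at 22.5 °C | Technique: Time-resolved FRET, ex 340 nm, em 617 and 671 nm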
EBV gp42 inh: blocks Epstein-Barr virus glycoprotein 42 binding. Q1HVG2. Fluorescence polarization binding assay, mP read-out. inhibition, % (tested at 21.74 µM). 220,000 compounds, 0.42% hits. AID 1085; in the data active = inhibition above about 50%
HCV NS3 hel inh: inhibitors of Hepatitis C virus NS3 helicase; inhibition, % at 10.9 µM; 290,000 compounds, 0.56% hits; NS3 helicase DNA unwinding, Cy5 molecular beacon fluorescence; AID 1800;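 active = inhibition above the mean of all tested compounds plus 3 SD, set per campaign, cut at about 35% in these data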;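 also: 0% = DMSO wells and 100% = thioflavine S control wells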
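System: NS3 helicase fragment of HCV / Schedule: 1 h at 25 °C / Control set: DMSO alone as 0% and 110 µM thioflavine S as 100% / Reagent: Cy5/quencher beacon DNA duplex and ATP to start / Technique: Cy5 fluorescence / Replication: singlicate / Evaluation: % inhibition of end-to-start signal ratio versus controls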
NS3 hel confirm: HCV NS3 helicase inhibition, confirmation assay; shares compounds with HCV NS3 hel inh; inhibition, % at 10.9 µM; NS3 helicase DNA unwinding, Cy5 molecular beacon fluorescence; 1,600 compounds, 31% hits;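 active = inhibition above the mean of all tested compounds plus 3 SD, cutoff set per campaign, cut at about 36% in these data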
FID counter trip: counter-screen for HCV NS3 helicase inhibitors: DNA intercalator displacement | DNA fluorescent intercalator displacement, fluorescence | AID 1945 | 1,600 compounds, 4% hits | shares compounds with HCV NS3 hel inh | inhibition, % at 7.9 µM; in the data active = inhibition above about 37%;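 also: 0% = vehicle and 100% = reference compound; higher means more displacement of ethidium bromide from the DNA hairpin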
DNA FID DR: DNA intercalator displacement in dose response. shares compounds with HCV NS3 hel inh. fluorescent intercalator displacement from DNA, fluorescence. IC50, µM. 120 tested, under 10 active; call rule not given here
Active calls of the source: *; · = no result given.

SMILES	EBNA-1 inhibitor	ZTA DNA inh	GPR7 antagonist	HCV core dimer	EBV gp42 inh	HCV NS3 hel inh	NS3 hel confirm	FID counter trip	others
Cn1nc(-c2ccc(OCC(=O)N3CCN(Cc4ccccc4)CC3)cc2)c2ccccc2c1=O	11	1	-2	-3	1	-21	·	·
CCC(=O)N1N=C(c2c(O)n(CCc3ccccc3)c(=O)[nH]c2=O)CC1c1ccc(OC)c(OC)c1 (configuration not stated)	3	6	-10	1	-12	9	·	·
Nc1ncn[nH]1	4	0	·	10	·	·	·	·
O=C1NC(=O)N(Cc2ccc(F)cc2)C(=O)/C1=C\C=C\c1ccco1	0	6	-5	13	-21	41*	32	20
O=C(O)Cn1cc(/C=C2\C(=O)NC(=O)N(Cc3ccco3)C2=O)c2ccccc21	14	21	-8	12	-37	-1	·	·
Cn1cccc1/C=C1\C(=O)NC(=O)N(Cc2ccccc2)C1=O	5	13	-7	5	-10	13	·	·
O=C(O)Cn1cc(/C=C2\C(=O)NC(=O)N(c3ccc(Br)cc3)C2=O)c2ccccc21	3	13	-13	7	·	49*	28	-8
CCCCN1C(=O)/C(=C\c2ccco2)C(=O)N(CCc2ccccc2)C1=O	8	12	-10	25	-10	38*	69*	15
Cc1cc(/C=C2/C(=O)NC(=O)N(Cc3ccco3)C2=O)c(C)n1-c1ccccc1O	1	-8	-4	2	8	49*	-17	11
O=C1NC(=O)N(Cc2ccccc2)C(=O)/C1=C\c1ccco1	-3	9	-5	3	-2	39*	20	24
CC(C)c1ccc(N2C(=O)NC(=O)/C(=C/C=C/c3ccco3)C2=O)cc1	2	2	1	35	-53	23	·	·
CCCCn1c(NS(=O)(=O)c2ccccc2)c(C(=O)OCC)c2nc3ccccc3nc21	13	4	-2	5	21	37*	58*	-39
COc1ccc(CN2C(=O)NC(=O)/C(=C/c3ccoc3)C2=O)cc1	-7	13	-9	8	-2	54*	17	15
Cc1cccc(-n2c(/C=C/c3ccc([N+](=O)[O-])o3)nc3ccccc3c2=O)c1	5	-1	1	11	0	61*	15	1
CCCCN1C(=O)/C(=C/C=C/c2ccco2)C(=O)NC1=S	·	·	-3	·	-84	62*	57*	24
O=C1NC(=O)N(Cc2ccco2)C(=O)/C1=C/c1cccn1CCOc1ccccc1Cl	3	4	-5	17	-31	43*	2	-1
CCNc1cc(N2CCNCC2)ccc1[N+](=O)[O-]	3	-7	-6	-2	0	11	·	·
Cc1ccccc1N1C(=O)/C(=C/c2ccco2)C(=O)NC1=S	110*	69*	1	70*	·	81*	83*	21
O=C1NC(=O)N(c2ccccc2)C(=O)/C1=C\c1ccc([N+](=O)[O-])s1	3	-2	-3	2	9	41*	50*	11	DNA FID DR=>79
CCCCn1c(NC(=O)c2ccc(Br)o2)c(C(=O)OCC)c2nc3ccccc3nc21	7	-13	8	-1	-26	15	·	·
CCCCN1C(=O)/C(=C/c2ccc(N(C)C)cc2)C(=O)N(Cc2ccco2)C1=O	-1	7	3	34	3	26	·	·
COc1ccc(CNC(=O)/C=C/c2ccc3[nH]cc(CCN(C)C)c3c2)cc1	7	1	·	4	-5	·	·	·
